# Legend:
# [1] = molecular target: T1, Progesterone receptor (Homo sapiens, UniProt P06401); test: Displacement of [3H]-progesterone from cytosolic fraction of human recombinant progesterone-B receptor by scintillation counting analysis
# T1 sequence (P06401 whole entry): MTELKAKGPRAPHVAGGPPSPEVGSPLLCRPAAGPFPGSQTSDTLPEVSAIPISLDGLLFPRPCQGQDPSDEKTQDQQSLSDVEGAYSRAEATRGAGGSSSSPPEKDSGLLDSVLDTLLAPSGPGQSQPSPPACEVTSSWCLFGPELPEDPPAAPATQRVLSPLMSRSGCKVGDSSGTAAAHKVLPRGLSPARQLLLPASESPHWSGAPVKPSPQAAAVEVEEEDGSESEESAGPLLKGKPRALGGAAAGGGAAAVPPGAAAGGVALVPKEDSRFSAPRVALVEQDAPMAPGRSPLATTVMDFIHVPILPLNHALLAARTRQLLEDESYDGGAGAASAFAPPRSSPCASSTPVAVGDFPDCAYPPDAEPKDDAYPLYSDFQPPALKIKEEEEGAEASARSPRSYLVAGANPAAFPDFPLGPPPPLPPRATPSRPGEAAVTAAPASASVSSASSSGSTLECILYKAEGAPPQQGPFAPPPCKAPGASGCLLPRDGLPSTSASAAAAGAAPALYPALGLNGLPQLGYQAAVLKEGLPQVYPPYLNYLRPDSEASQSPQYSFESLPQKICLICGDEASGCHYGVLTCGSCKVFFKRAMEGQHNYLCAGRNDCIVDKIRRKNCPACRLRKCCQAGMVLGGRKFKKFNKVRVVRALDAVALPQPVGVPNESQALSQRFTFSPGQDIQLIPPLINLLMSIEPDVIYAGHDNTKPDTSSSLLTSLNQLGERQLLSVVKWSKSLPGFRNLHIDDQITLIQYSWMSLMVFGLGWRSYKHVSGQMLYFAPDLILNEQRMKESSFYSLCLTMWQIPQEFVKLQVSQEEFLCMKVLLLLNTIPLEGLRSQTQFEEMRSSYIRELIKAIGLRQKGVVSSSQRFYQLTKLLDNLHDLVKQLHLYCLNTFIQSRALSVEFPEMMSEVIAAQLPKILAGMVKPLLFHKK
# [2] = molecular target: T2, Androgen receptor (Homo sapiens, UniProt P10275); test: Displacement of [3H]methyltrienolone from cytosolic fraction of androgen receptor in human […] cells after 24 hrs by scintillation counting analysis; format: cell-based
# T2 sequence (P10275 whole entry): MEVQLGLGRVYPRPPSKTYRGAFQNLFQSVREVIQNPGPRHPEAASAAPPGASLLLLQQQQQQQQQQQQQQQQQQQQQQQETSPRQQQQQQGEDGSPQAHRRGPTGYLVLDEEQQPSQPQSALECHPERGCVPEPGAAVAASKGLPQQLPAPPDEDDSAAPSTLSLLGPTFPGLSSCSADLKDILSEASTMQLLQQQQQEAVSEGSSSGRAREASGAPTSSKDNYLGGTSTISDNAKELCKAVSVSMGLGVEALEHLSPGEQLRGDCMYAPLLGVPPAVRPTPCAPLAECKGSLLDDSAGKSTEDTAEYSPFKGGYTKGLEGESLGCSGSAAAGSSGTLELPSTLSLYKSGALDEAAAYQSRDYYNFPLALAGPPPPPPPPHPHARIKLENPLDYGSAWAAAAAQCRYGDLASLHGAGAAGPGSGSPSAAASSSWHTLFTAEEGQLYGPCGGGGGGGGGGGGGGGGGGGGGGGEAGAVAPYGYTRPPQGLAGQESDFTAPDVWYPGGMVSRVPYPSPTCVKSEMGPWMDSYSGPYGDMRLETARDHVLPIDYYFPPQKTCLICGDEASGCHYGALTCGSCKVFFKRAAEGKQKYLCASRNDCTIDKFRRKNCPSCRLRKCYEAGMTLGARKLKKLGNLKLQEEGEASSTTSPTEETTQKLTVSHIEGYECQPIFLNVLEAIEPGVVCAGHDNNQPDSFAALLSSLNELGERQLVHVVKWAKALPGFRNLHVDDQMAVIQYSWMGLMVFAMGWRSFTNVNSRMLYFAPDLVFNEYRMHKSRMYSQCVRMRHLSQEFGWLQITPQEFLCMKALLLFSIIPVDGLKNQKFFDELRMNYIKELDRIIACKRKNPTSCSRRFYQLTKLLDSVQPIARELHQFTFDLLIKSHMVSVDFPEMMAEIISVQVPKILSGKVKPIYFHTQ
# Summary of the method: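 Assay run at Cerep. Binding of [³H]methyltrienolone to cytosolic androgen receptor from LNCaP cells.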
# [3] = Tmax in Sprague-Dawley rat at 10 mg/kg, po by LC/MS/MS analysis; format: ADME, organism-based; conditions: in vivo
# Summary of the method: (§1)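 Male Sprague–Dawley rats dosed orally (n = 4). Jugular vein blood sampled at 0.25, 0.5, 1, 2, 4, 6 and 24 h into heparin, plasma obtained by centrifugation. Concentrations determined by LC/MS/MS.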
# [4] = AUC (0 to t) in Sprague-Dawley rat at 1 mg/kg, iv by LC/MS/MS analysis; format: ADME, organism-based; conditions: in vivo
# Summary of the method: (§2)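 Single intravenous dose to male Sprague–Dawley rats (n = 4). Jugular vein blood drawn at 0.05, 0.25, 0.5, 1, 2, 4, 8 and 24 h, heparin anticoagulant, plasma separated by centrifugation. Plasma drug level measured by LC/MS/MS.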
# [5] = AUC (0 to t) in Sprague-Dawley rat at 10 mg/kg, po by LC/MS/MS analysis; format: ADME, organism-based; conditions: in vivo; summary of the method: as §1
# [6] = Half life in Sprague-Dawley rat at 1 mg/kg, iv by LC/MS/MS analysis; format: ADME, organism-based; conditions: in vivo; summary of the method: as §2
# [7] = Half life in Sprague-Dawley rat at 10 mg/kg, po by LC/MS/MS analysis; format: ADME, organism-based; conditions: in vivo; summary of the method: as §1
# [8] = Volume of distribution at steady state in Sprague-Dawley rat at 1 mg/kg, iv by LC/MS/MS analysis; format: ADME, organism-based; conditions: in vivo, read-out: Vdss; summary of the method: as §2
# [9] = Oral bioavailability (0 to infinity) in Sprague-Dawley rat at 10 mg/kg by LC/MS/MS analysis; format: ADME, organism-based; conditions: in vivo
# Summary of the method: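 Bioavailability from paired studies in male Sprague–Dawley rats: 1 mg/kg i.v. and 10 mg/kg p.o. (n = 4 each). Jugular vein heparinized plasma sampled up to 24 h, quantified by LC/MS/MS.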
# [10] = tested on: Rattus norvegicus; test: Antidepressant-like activity in Wistar rat assessed as immobility time at 10 mg/kg, po administered at 1, 5, 23.5 hrs prior to testing measured for 5 mins by forced swimming test (reference value: 211.3 to 232.2 secs); format: functional
# [11] = tested on: Rattus norvegicus; test: Antidepressant-like activity in Wistar rat assessed as immobility time at 30 mg/kg, po administered at 1, 5, 23.5 hrs prior to testing measured for 5 mins by forced swimming test (reference value: 211.3 to 232.2 secs); format: functional
# [12] = tested on: Rattus norvegicus; test: Antidepressant-like activity in Wistar rat assessed as immobility time at 100 mg/kg, po administered at 1, 5, 23.5 hrs prior to testing measured for 5 mins by forced swimming test (reference value: 211.3 to 232.2 secs); format: functional
# [13] = tested on: Rattus norvegicus; test: Antidepressant-like activity in Wistar rat assessed as decrease in immobility time at 100 mg/kg, po administered at 1, 5, 23.5 hrs prior to testing measured for 5 mins by forced swimming test relative to vehicle-treated control; format: functional; design: scale not given: the % may be the effect or the level left
structure (smiles),measurement,setting,value
Cc1noc(C)c1-c1cc2c(c3c1CCC3)NC(C)(C)C(=O)C2(C)C,Ki,[1],1480 nM
same,Ki,[2],> 2300 nM
same,Tmax,[3],3.5 h
same,AUC(0-t),[4],410 ng·h/mL
same,AUC(0-t),[5],2420 ng·h/mL
same,half-life,[6],3.2 h
same,half-life,[7],4.6 h
same,Vd,[8],6.13 L/kg
same,bioavailability,[9],59%
same,Time,[10],206.8 s
same,Time,[11],170.7 s
same,Time,[12],187.3 s
same,Activity,[13],80.7%
